Measured values from ChEMBL document CHEMBL5376013, “Design, synthesis and biological evaluation of novel morpholinopyrimidine-5-carbonitrile derivatives as dual PI3K/mTOR inhibitors” (RSC Med Chem, 2024).

Legend:
Format in all cases: functional
Details in all cases: read-out: GI
CCRF-CEM = assay: Antitumor activity against human CCRF-CEM cells assessed as growth inhibition at 10 uM relative to control
In short: (§1)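 After drug addition, plates were incubated 48 h at 37 °C under 5% CO2. Adherent cells were fixed with cold TCA (10% final, 60 min, 4 °C) and suspension cells with 16% final TCA. Staining used 0.4% SRB in 1% acetic acid, solubilized in 10 mM trizma, read at A515. Percent growth was calculated from time-zero, control and treated absorbances.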

HL-60 = assay: Antitumor activity against human HL-60 cells assessed as growth inhibition at 10 uM relative to control; in short: as §1
K562 = assay: Antitumor activity against human K562 cells assessed as growth inhibition at 10 uM relative to control; in short: as §1
MOLT-4 = assay: Antitumor activity against human MOLT-4 cells assessed as growth inhibition at 10 uM relative to control; in short: as §1
SR = assay: Antitumor activity against human SR cells assessed as growth inhibition at 10 uM relative to control
In short: (§2)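 Drug exposure 48 h at 37 °C, 5% CO2. Adherent cells fixed with cold TCA (10% final), suspension cells with TCA (16% final). Stained with 0.4% SRB in 1% acetic acid, dissolved in 10 mM Tris, A515. Growth relative to time-zero and untreated control.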

A549 = assay: Antitumor activity against human A549 cells assessed as growth inhibition at 10 uM relative to control; in short: as §1
EKVX = assay: Antitumor activity against human EKVX cells assessed as growth inhibition at 10 uM relative to control; in short: as §1
NCI-H226 = assay: Antitumor activity against human NCI-H226 cells assessed as growth inhibition at 10 uM relative to control; in short: as §1
NCI-H23 = assay: Antitumor activity against human NCI-H23 cells assessed as growth inhibition at 10 uM relative to control; in short: as §1
NCI-H322M = assay: Antitumor activity against human NCI-H322M cells assessed as growth inhibition at 10 uM relative to control; in short: as §1
NCI-H460 = assay: Antitumor activity against human NCI-H460 cells assessed as growth inhibition at 10 uM relative to control; in short: as §1
NCI-H522 = assay: Antitumor activity against human NCI-H522 cells assessed as growth inhibition at 10 uM relative to control; in short: as §1
COLO 205 = assay: Antitumor activity against human COLO 205 cells assessed as growth inhibition at 10 uM relative to control; in short: as §1
HCC 2998 = assay: Antitumor activity against human HCC 2998 cells assessed as growth inhibition at 10 uM relative to control; in short: as §1
HCT-15 = assay: Antitumor activity against human HCT-15 cells assessed as growth inhibition at 10 uM relative to control; in short: as §1
HT-29 = assay: Antitumor activity against human HT-29 cells assessed as growth inhibition at 10 uM relative to control; in short: as §1
SF-268 = assay: Antitumor activity against human SF-268 cells assessed as growth inhibition at 10 uM relative to control; in short: as §1
SF-539 = assay: Antitumor activity against human SF-539 cells assessed as growth inhibition at 10 uM relative to control; in short: as §1
SNB-19 = assay: Antitumor activity against human SNB-19 cells assessed as growth inhibition at 10 uM relative to control; in short: as §2
U-251 = assay: Antitumor activity against human U-251 cells assessed as growth inhibition at 10 uM relative to control; in short: as §2
LOX IMVI = assay: Antitumor activity against human LOX IMVI cells assessed as growth inhibition at 10 uM relative to control; in short: as §1
MDA-MB-435 = assay: Antitumor activity against human MDA-MB-435 cells assessed as growth inhibition at 10 uM relative to control; in short: as §1
SK-MEL-2 = assay: Antitumor activity against human SK-MEL-2 cells assessed as growth inhibition at 10 uM relative to control; in short: as §1
SK-MEL-28 = assay: Antitumor activity against human SK-MEL-28 cells assessed as growth inhibition at 10 uM relative to control; in short: as §2
SK-MEL-5 = assay: Antitumor activity against human SK-MEL-5 cells assessed as growth inhibition at 10 uM relative to control; in short: as §2
UACC-62 = assay: Antitumor activity against human UACC-62 cells assessed as growth inhibition at 10 uM relative to control; in short: as §2
IGROV-1 = assay: Antitumor activity against human IGROV-1 cells assessed as growth inhibition at 10 uM relative to control; in short: as §1
OVCAR-5 = assay: Antitumor activity against human OVCAR-5 cells assessed as growth inhibition at 10 uM relative to control; in short: as §1
OVCAR-8 = assay: Antitumor activity against human OVCAR-8 cells assessed as growth inhibition at 10 uM relative to control; in short: as §1
NCI/ADR-RES = assay: Antitumor activity against human NCI-ADR-RES cells assessed as growth inhibition at 10 uM relative to control; in short: as §1
SK-OV-3 = assay: Antitumor activity against human SK-OV-3 cells assessed as growth inhibition at 10 uM relative to control; in short: as §2
786-0 = assay: Antitumor activity against human 786-0 cells assessed as growth inhibition at 10 uM relative to control; in short: as §1
A498 = assay: Antitumor activity against human A498 cells assessed as growth inhibition at 10 uM relative to control; in short: as §1
ACHN = assay: Antitumor activity against human ACHN cells assessed as growth inhibition at 10 uM relative to control; in short: as §1
CAKI-1 = assay: Antitumor activity against human CAKI-1 cells assessed as growth inhibition at 10 uM relative to control; in short: as §1
RXF 393 = assay: Antitumor activity against human RXF 393 cells assessed as growth inhibition at 10 uM relative to control; in short: as §1
SN12C = assay: Antitumor activity against human SN12C cells assessed as growth inhibition at 10 uM relative to control; in short: as §2
TK-10 = assay: Antitumor activity against human TK-10 cells assessed as growth inhibition at 10 uM relative to control; in short: as §2
UO-31 = assay: Antitumor activity against human UO-31 cells assessed as growth inhibition at 10 uM relative to control; in short: as §2
PC-3 = assay: Antitumor activity against human PC-3 cells assessed as growth inhibition at 10 uM relative to control; in short: as §1
DU-145 = assay: Antitumor activity against human DU-145 cells assessed as growth inhibition at 10 uM relative to control; in short: as §1
MCF7 = assay: Antitumor activity against human MCF7 cells assessed as growth inhibition at 10 uM relative to control; in short: as §1
MDA-MB-231 = assay: Antitumor activity against human MDA-MB-231 cells assessed as growth inhibition at 10 uM relative to control; in short: as §1
Hs-578T = assay: Antitumor activity against human Hs-578T cells assessed as growth inhibition at 10 uM relative to control; in short: as §1
BT-549 = assay: Antitumor activity against human BT-549 cells assessed as growth inhibition at 10 uM relative to control; in short: as §1
T47D = assay: Antitumor activity against human T47D cells assessed as growth inhibition at 10 uM relative to control; in short: as §2

N#Cc1c(-c2ccc(Cl)cc2)nc(N/N=C/c2ccco2)nc1N1CCOCC1
inhibition of growth at 10 µM (CCRF-CEM): 11.3% | inhibition of growth at 10 µM (HL-60): < 1% | inhibition of growth at 10 µM (K562): < 1% | inhibition of growth at 10 µM (MOLT-4): 17% | inhibition of growth at 10 µM (SR): < 1% | inhibition of growth at 10 µM (A549): 21.1% | inhibition of growth at 10 µM (EKVX): 53.5% | inhibition of growth at 10 µM (NCI-H226): 59.4% | inhibition of growth at 10 µM (NCI-H23): 29.2% | inhibition of growth at 10 µM (NCI-H322M): 30.6% | inhibition of growth at 10 µM (NCI-H460): 31.8% | inhibition of growth at 10 µM (NCI-H522): 37.7% | inhibition of growth at 10 µM (COLO 205): 24.8% | inhibition of growth at 10 µM (HCC 2998): 25.2% | inhibition of growth at 10 µM (HCT-15): 19.7% | inhibition of growth at 10 µM (HT-29): 13% | inhibition of growth at 10 µM (SF-268): 25.5% | inhibition of growth at 10 µM (SF-539): 24.7% | inhibition of growth at 10 µM (SNB-19): 20% | inhibition of growth at 10 µM (U-251): < 1% | inhibition of growth at 10 µM (LOX IMVI): 21.3% | inhibition of growth at 10 µM (MDA-MB-435): 20.6% | inhibition of growth at 10 µM (SK-MEL-2): 17.7% | inhibition of growth at 10 µM (SK-MEL-28): 34.1% | inhibition of growth at 10 µM (SK-MEL-5): 19.1% | inhibition of growth at 10 µM (UACC-62): 41.8% | inhibition of growth at 10 µM (IGROV-1): 74.2% | inhibition of growth at 10 µM (OVCAR-5): 23.1% | inhibition of growth at 10 µM (OVCAR-8): 21.1% | inhibition of growth at 10 µM (NCI/ADR-RES): 24.2% | inhibition of growth at 10 µM (SK-OV-3): 50.6% | inhibition of growth at 10 µM (786-0): 25.9% | inhibition of growth at 10 µM (A498): < 1% | inhibition of growth at 10 µM (ACHN): 23.3% | inhibition of growth at 10 µM (CAKI-1): < 1% | inhibition of growth at 10 µM (RXF 393): < 1% | inhibition of growth at 10 µM (SN12C): 17.9% | inhibition of growth at 10 µM (TK-10): 37.6% | inhibition of growth at 10 µM (UO-31): 72.9% | inhibition of growth at 10 µM (PC-3): 31.7% | inhibition of growth at 10 µM (DU-145): 14.6% | inhibition of growth at 10 µM (MCF7): < 73.8% | inhibition of growth at 10 µM (MDA-MB-231): 25.5% | inhibition of growth at 10 µM (Hs-578T): 31.8% | inhibition of growth at 10 µM (BT-549): 41.5% | inhibition of growth at 10 µM (T47D): 76.8%
